# Results collected from several papers.
# Protocols differ between the studies behind these lines.
# Technique: competition with immobilised ligand
# JAK2 JH1: Tyrosine-protein kinase JAK2, JH1 (JAK2, Homo sapiens, UniProt O60674)
# JAK2: Tyrosine-protein kinase JAK2 (JAK2, Homo sapiens, UniProt O60674)
SMILES,target,test,conditions,remaining binding [%]
CC1CCCN1c1nccc(-c2cnn3ncccc23)n1 (stereo not shown),JAK2 JH1,cell-free assay,1 µM,98
Nc1ncc2c(n1)-c1c([nH]c3ccc(C#CC4CC4)cc13)CCCC2,JAK2 JH1,binding,1 µM,80
CN(CCCC(F)(F)F)c1nccc(-c2cnn3ncccc23)n1,JAK2 JH1,cell-free assay,1 µM,94
Cc1cnc(Nc2ccc(C(=O)N3CCC(N4CCCC4)CC3)cc2)nc1-c1cc2ccccc2s1,JAK2 JH1,binding,1 µM,0
C[C@@H]1CN(c2ccc3ncc(-c4ccc5[nH]nc(C6CC6)c5c4)n3n2)C[C@H](C)O1,JAK2,binding,50 nM,100
COc1ncc2cc3ccccc3nc2c1C#N,JAK2 JH1,cell-free assay,5 µM,88
CCc1ccccc1C(=O)Nc1n[nH]c2c(C)c(F)c(C3C(C#N)=C(C)N(C)C(C)=C3C#N)cc12,JAK2 JH1,cell-free assay,1 µM,100
O=C(NCCCN1CCOCC1)c1ccc(Nc2nccc(-c3cc4ccccc4s3)n2)cc1,JAK2 JH1,binding,1 µM,0.4
c1cncc(-c2cccc(Nc3nccc(NC4CCCCC4)n3)c2)c1,JAK2 JH1,binding,10 µM,0.05
N[C@@H]1CCN(c2nccc(-c3cnn4ncccc34)n2)C1,JAK2 JH1,cell-free assay,1 µM,100
CC(=O)N1CCC(c2ccc(C(=O)NC3=NCCN3)cc2C(F)(F)F)CC1,JAK2 JH1,cell-free assay,1 µM,100
CCN1CCN(Cc2ccc(C(=O)Nc3ccc(C)c(Oc4ccc5c(c4)CC(=O)N5)c3)cc2C(F)(F)F)CC1,JAK2 JH1,binding,1 µM,91
Cn1nc(C(F)(F)F)cc1-c1cnc(N2CCc3cc(S(=O)(=O)Nc4c(F)cc(Cl)cc4F)cc(N4CCCC4=O)c32)nc1,JAK2 JH1,cell-free assay,1 µM,82
CC(C)(C)c1ccc(-c2nc(CBr)nn2-c2cccc(O)c2)cc1,JAK2,cell-free assay,10 µM,67
COc1cnc(Nc2cccc(S(N)(=O)=O)c2)nc1N1CCN(c2ccccc2)CC1,JAK2 JH1,binding,1 µM,14
COc1ccc2cc(OCC3(C(=O)O)CN(C(=O)c4ccc(F)cc4)C3)ccc2c1,JAK2 JH1,cell-free assay,1 µM,89
O=C(Nc1c[nH]nc1C(=O)NC1CCNCC1)c1cc(F)cc(F)c1,JAK2 JH1,binding,1 µM,100
CNC(=O)Nc1ccc2c(c1)[C@@]1(CC2)OC(=O)N(CC(=O)N(Cc2ccc(F)cc2)[C@@H](C)C(F)(F)F)C1=O,JAK2 JH1,cell-free assay,1 µM,100
O=C(NCCCN1CCOCC1)c1ccc(Nc2ncc(Cl)c(-c3ccc(Cl)s3)n2)cc1,JAK2 JH1,binding,1 µM,2.9
